Source: PubChem (The Scripps Research Institute Molecular Screening Center)
EBNA-1 inhibitor – EBNA-1 DNA-binding inhibitors, primary screen, biochemical, fluorescence polarization. inhibition, % at 14.8 µM. hit rate 0.34% among 300,000; in the data active = inhibition above about 28%
Fh CTSL1 inh – Fasciola hepatica cathepsin L1 inhibitors, primary screen, counter-screen for PFM18AAP inhibitor project, biochemical, QFRET, fluorogenic peptide substrate; recombinant F. hepatica cathepsin L1, Z-Leu-Arg-MCA fluorescence; inhibition, % at 5.96 µM; hit rate 0.49% among 300,000; AID 1906, 2009;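 active = inhibition above the mean of all tested compounds plus 3 SD, set per screening campaign, cut at about 17% in these data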;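 note: 0% = plate median of test compound wells and 100% = 1 µM Z-Phe-Ala-diazomethylketone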
ZTA DNA inh – ZTA (EBV) inhibition in EBNA-1 counter-screen; ZTA-DNA binding, fluorescence polarization; hit rate 0.15% among 320,000; inhibition, % at 11 µM; P03206; AID 2234; in the data active = inhibition above about 33%
Target sequence (P03206 whole entry, looked up): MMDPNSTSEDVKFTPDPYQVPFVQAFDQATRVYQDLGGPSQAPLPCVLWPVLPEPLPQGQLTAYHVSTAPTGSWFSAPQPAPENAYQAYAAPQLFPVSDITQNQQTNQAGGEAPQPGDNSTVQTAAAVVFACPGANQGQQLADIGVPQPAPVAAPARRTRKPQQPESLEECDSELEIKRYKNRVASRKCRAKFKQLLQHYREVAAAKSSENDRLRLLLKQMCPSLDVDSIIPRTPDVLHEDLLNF
NS3 helicase inh – inhibitors of HCV NS3 helicase, primary screen, biochemical, Cy5 molecular beacon fluorescence; hit rate 0.56% among 290,000; AID 1800, 2009; Hepatitis C virus NS3 helicase; inhibition, % at 10.9 µM; NS3 helicase DNA unwinding;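 active = inhibition above the mean of all tested compounds plus 3 SD, set per campaign, cut at about 35% in these data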;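 note: 0% = DMSO wells and 100% = thioflavine S control wells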
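Assay system: hepatitis C virus NS3 helicase domain fragment enzyme. Also added: annealed dual-labelled DNA beacon duplex, ATP-started. Timing: 1 h reaction at 25 °C, ATP-initiated. Technique: Cy5 fluorescence at 0 and 60 min, beacon hairpin quenching. Evaluation: % inhibition of unwinding. Replication: one well per compound.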
NS3 hel confirm – HCV NS3 helicase inhibitors, retest, confirmation, biochemical, Cy5 molecular beacon fluorescence, triplicate. shares compounds with NS3 helicase inh. NS3 helicase DNA unwinding. inhibition, % at 10.9 µM. hit rate 31% among 1,600. AID 1943, 2009;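 active = inhibition above the mean of all tested compounds plus 3 SD, cutoff set per campaign, cut at about 36% in these data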
FID counter trip – compounds displacing fluorescent DNA intercalator, artefact control for HCV NS3 helicase inhibitor project, biochemical, FID fluorescence, triplicate | inhibition, % at 7.9 µM | shares compounds with NS3 helicase inh | AID 1945, 2009 | hit rate 4% among 1,600 | DNA fluorescent intercalator displacement; in the data active = inhibition above about 37%;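 note: 0% = vehicle and 100% = reference compound; higher means more displacement of ethidium bromide from the DNA hairpin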
DNA FID DR – compounds displacing fluorescent intercalator from DNA, dose response, counter-screen for HCV NS3 helicase inhibitor project, biochemical, fluorescence. shares compounds with NS3 helicase inh. fluorescent intercalator displacement from DNA. IC50, µM. 120 tested, under 10 active. AID 2172, 2009; call rule not given here
Numbers without * were called inactive; i = inactive; . = no result shown; + = active, no number. Shown are actives, neighbours in structure and some others; about 1.4% of the full set was active somewhere.

SMILES	EBNA-1 inhibitor	Fh CTSL1 inh	ZTA DNA inh	NS3 helicase inh	NS3 hel confirm	FID counter trip	others
Cc1c(NC(=O)CN2C(=O)NC3(CCCC3)C2=O)c(=O)n(-c2ccccc2)n1C	-6	2	-15	36*	-4	16
COc1ccc(CCNC(=O)c2ccc3nc(-c4ccco4)c(-c4ccco4)nc3c2)cc1OC	3	2	-12	52*	41*	-8
O=C(Nc1nc2c(F)cc(F)cc2s1)C1CC(=O)N(Cc2ccco2)C1 (centres undefined)	4	0	3	41*	-8	-27
CSc1ncccc1C(=O)OCC(=O)N(CC(C)C)c1c(N)n(Cc2ccccc2)c(=O)[nH]c1=O	7	0	6	4	.	.
CCCc1nnc(NC(=O)CCC(=O)NCc2ccccc2)s1	6	-6	4	2	.	.
Cc1cc2c(c(=O)o1)C(CCC1CCCCC1)C(C#N)=C(N)O2 (centres undefined)	0	-2	-4	39*	-21	-6
CCOC(=O)C(=CNc1ccccc1Cl)C(=O)OCC	.	.	.	1	.	.
COc1ccc(-c2cc(Cl)cc3c(=O)c4ccccc4n(C)c23)cc1F	7	1	8	67*	-3	-10
N#Cc1c(C(F)(F)F)cc(-c2ccco2)nc1SCc1ccncc1	8	5	3	44*	-9	4
Nc1nc(CN2CCC(Cc3ccccc3)CC2)nc(Nc2ccccc2)n1	7	1	-3	-12	.	.
CCN(CC)c1ccc(N=Cc2ccc([N+](=O)[O-])o2)cc1	+	-2	+	57*	6	17
O=C(/C=C1\C(=O)Nc2ccccc21)/C=C1\C(=O)Nc2ccccc21	.	.	.	54*	9	29
Cc1cc2nc3c(=O)n(CCc4ccccc4)c(=O)[nH]c3nc2cc1N	-4	3	-1	38*	6	9
CCOc1ccc(NCc2cc3cc(OC)ccc3[nH]c2=O)cc1	-10	0	-18	43*	12	-6
CCOc1ccc(NC(=O)CC2SC(=O)N(c3ccccc3)C2=O)cc1 (centres undefined)	-14	4	4	38*	-13	9
O=C1NC(=S)S/C1=C\c1ccc(SCc2ccccc2)o1	-8	2	15	47*	81*	22
Cn1nccc1NC(=O)c1nccnc1C(=O)O	1	-2	-6	-4	.	.
CN1CCN(C(c2ccc(Cl)cc2)c2cc(Cl)c3cccnc3c2O)CC1 (centres undefined)	10	-1	3	46*	17	58*
CC(NC(=O)c1ccc(Cl)c(Cl)c1)c1ccc(-c2ccccc2)cc1 (centres undefined)	2	-2	-11	-4	.	.
N#CCSc1nc2sccc2c(=O)n1-c1ccccc1	4	14	-15	37*	-16	6
O=C(Cn1c(NCCCO)nc2ccccc21)c1ccco1	-7	0	-14	-4	.	.
CCCc1cc(C(=O)Nc2cccc(C(C)=O)c2)no1	9	5	8	4	.	.
C/C(CCC(=O)O)=N/Nc1ccc([N+](=O)[O-])cc1[N+](=O)[O-]	-7	-1	7	-6	.	.
O=C(CSc1ccccn1)Nc1cccc(NC(=O)CSc2ccccn2)n1	-11	-1	-1	-2	.	.
CC(=O)c1sc2nc(-c3ccco3)ccc2c1N	-8	8	-18	68*	46*	15
SMILES	EBNA-1 inhibitor	Fh CTSL1 inh	ZTA DNA inh	NS3 helicase inh	NS3 hel confirm	FID counter trip	others
O=C1NN(c2ccccc2)C(=O)/C1=C\c1ccccc1	.	.	.	49*	-28	13
COc1ccc(-c2cc(C(=O)Nc3ccc(S(N)(=O)=O)cc3)c3ccccc3n2)cc1OC	16	0	3	8	.	.
CCCn1c(=O)c2c(nc3n2CCCN3CCc2ccc(OC)c(OC)c2)n(C)c1=O	2	0	-10	11	.	.
O=[N+]([O-])c1cc(Br)c(O)c(C=Nc2ccc(N3CCOCC3)cc2)c1	57*	-4	127*	37*	-20	8
CC1(C)Cc2nc3sc(C(=O)O)c(N)c3cc2CS1	0	0	9	48*	-11	-11
Cc1cc(N2C(=O)C(O)=C(C(=O)c3ccco3)C2c2cccc(Oc3ccccc3)c2)no1 (centres undefined)	-1	1	2	66*	116*	2	DNA FID DR=>79
CCCCC(=O)Nc1nnc(S(=O)(=O)N2CCCc3ccccc32)s1	-1	-2	8	18	.	.
CN(C)c1ccc(N=Cc2ccco2)cc1	+	0	+	41*	5	11
Nc1c(C(=O)O)ccc2c1C(=O)c1ccccc1C2=O	4	3	-6	14	.	.
Cc1cccc(Nc2ccc([N+](=O)[O-])cc2C(=O)O)c1	6	-1	-6	37*	66*	-9
Cc1ccccc1C(=O)NC(=S)Nc1ccc(S(=O)(=O)N(C)c2ccccc2)cc1	-1	0	5	-9	.	.
COc1ccc(Br)cc1C1CC(=O)N2CN(Cc3ccccc3)CSC2=C1C#N (centres undefined)	2	-1	8	51*	40*	-23
CN1C(=O)Nc2cccc3cccc1c23	6	7	-5	42*	-12	6
COCCNC(=O)c1cc2cc3ccc(OC)cc3nc2o1	-23	5	-11	18	.	.
Cc1ccc(NC(=O)c2sc3nc4c(c(-c5ccco5)c3c2N)CCC4)cc1	-2	5	-9	27	.	.
NC(=O)c1ccc(NC(=O)CCCNC(=O)c2ccc(Cl)cc2)cc1	-26	-7	-7	14	.	.
CCOC(=O)C1(Cc2cccc(Cl)c2)CCCN(C(=O)c2ccco2)C1 (centres undefined)	-1	-1	-6	-12	.	.
Cc1ccc(C2CC(=O)N3CN(c4ccc(Br)cc4)CSC3=C2C#N)o1 (centres undefined)	1	1	-1	37*	72*	6	DNA FID DR=>79
CCSc1ccccc1C(=O)Nc1cc(OC)c(OC)c(OC)c1	-4	4	-13	3	.	.
CCOc1ccc2nc(NC(=O)CC3Oc4ccccc4NC3=O)sc2c1 (centres undefined)	22	-1	8	-7	.	.
CCCCNC(=O)CN1C(=O)COc2ccc(S(=O)(=O)N3CCCCCC3)cc21	-14	7	0	-3	.	.
O=C1CCCC2=C1C(c1ccco1)Nc1ccc3ccccc3c12 (centres undefined)	1	-1	12	41*	36	-6
CC(C)(C)C(C(Oc1ccc(Cl)cc1)n1cncn1)n1nnnc1C(c1cccc(Cl)c1)N1CCCCC1 (centres undefined)	-21	0	6	39*	-8	-30
